In ChEMBL document CHEMBL2390866, “Novel pyrimidoazepine analogs as serotonin 5-HT(2A) and 5-HT(2C) receptor ligands for the treatment of obesity” (Eur J Med Chem, 2013):
Calls of active or inactive are those of the source. No cut-off for these calls is given here.

How the values were obtained:
[1] = AUC (0 to infinity) in Sprague-Dawley rat at 10 mg/kg, iv; format: ADME, organism-based; parameters: time infinity, dose 10 mg/kg, route intravenous; settings: plasma
[2] = target: T1, 5-hydroxytryptamine receptor 2C (Homo sapiens, UniProt P28335); assay: Displacement of [3H]-mesulergine from human recombinant 5HT-2C receptor expressed in CHOK1 cell membranes after 30 mins; parameters: species or system CHO-K1
T1 sequence (P28335 whole entry): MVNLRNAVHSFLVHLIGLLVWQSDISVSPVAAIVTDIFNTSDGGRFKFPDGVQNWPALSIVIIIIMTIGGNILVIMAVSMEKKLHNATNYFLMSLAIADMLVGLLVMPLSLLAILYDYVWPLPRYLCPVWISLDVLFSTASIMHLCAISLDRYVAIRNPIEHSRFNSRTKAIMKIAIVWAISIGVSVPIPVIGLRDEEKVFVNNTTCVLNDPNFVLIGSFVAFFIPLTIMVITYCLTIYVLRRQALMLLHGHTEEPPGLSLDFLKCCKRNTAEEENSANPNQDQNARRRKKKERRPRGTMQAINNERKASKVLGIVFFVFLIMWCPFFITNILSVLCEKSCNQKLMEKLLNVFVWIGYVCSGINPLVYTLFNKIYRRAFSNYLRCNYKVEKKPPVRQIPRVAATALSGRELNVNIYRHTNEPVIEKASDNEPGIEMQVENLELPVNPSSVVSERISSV
Outline: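 Frozen CHO-K1 membranes expressing recombinant human 5-HT2C incubated with 1 nM [3H]mesulergine in 50 mM Tris-HCl pH 7.4 containing 0.1% ascorbic acid and pargyline. Mianserin defined nonspecific binding.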

[3] = Plasma concentration in Sprague-Dawley rat at 10 mg/kg, po measured at 2 hrs; format: ADME, organism-based; parameters: dose 10 mg/kg, route oral
Outline: (§1)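 Rats fasted 12 h, then dosed orally by gavage or by bolus tail-vein injection at 2 ml/kg. Compound given as a 5 mg/ml solution in N-methyl-2-pyrrolidone/Tween 80/water (1:2:7). Samples taken at various times (n = 5) and stored at −70 °C. Plasma deproteinized with acetonitrile containing carbamazepine internal standard, then quantified by LC-MS/MS.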

[4] = Clearance in Sprague-Dawley rat at 10 mg/kg, iv; format: ADME, organism-based; parameters: dose 10 mg/kg, route intravenous; settings: in vivo; outline: as §1
[5] = Tmax in Sprague-Dawley rat at 10 mg/kg, po; format: ADME, organism-based; parameters: dose 10 mg/kg, route oral; settings: in vivo; outline: as §1
Mus musculus [6] = assay: Antiobesity activity in B6.V/J ob/ob mouse assessed as change in liver weight at 5 mg/kg, po bid measured after 14 days (reference value: 3.396 +/- 0.162 g); format: functional
Mus musculus [7] = assay: Antiobesity activity in B6.V/J ob/ob mouse assessed as change in spleen weight at 50 mg/kg, po bid measured after 14 days (reference value: 0.097 +/- 0.052 g); format: functional
Mus musculus [8] = assay: Antiobesity activity in B6.V/J ob/ob mouse assessed as change in thymus weight at 25 mg/kg, po bid measured after 14 days (reference value: 0.029 +/- 0.006 g); format: functional
[9] = target: T2, 5-hydroxytryptamine receptor 1A (Homo sapiens, UniProt P08908); assay: Displacement from [3H]8-OH-DPAT from human recombinant 5HT-1A receptor expressed in HEK293 cells after 120 mins; format: cell-based
T2 sequence (P08908 whole entry): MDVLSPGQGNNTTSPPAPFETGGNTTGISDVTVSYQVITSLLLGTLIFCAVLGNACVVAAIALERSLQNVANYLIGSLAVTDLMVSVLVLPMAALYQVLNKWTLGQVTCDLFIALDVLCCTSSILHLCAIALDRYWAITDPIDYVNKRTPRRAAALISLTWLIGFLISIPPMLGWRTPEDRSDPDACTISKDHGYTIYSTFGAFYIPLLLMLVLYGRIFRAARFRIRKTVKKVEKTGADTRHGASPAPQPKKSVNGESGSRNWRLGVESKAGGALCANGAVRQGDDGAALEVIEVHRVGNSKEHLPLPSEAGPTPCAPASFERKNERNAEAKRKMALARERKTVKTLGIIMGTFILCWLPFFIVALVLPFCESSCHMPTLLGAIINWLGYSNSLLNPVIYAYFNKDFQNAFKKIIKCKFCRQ
Outline: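 Membranes from HEK293-EBNA cells stably expressing recombinant human 5-HT1A. Incubated with 2 nM [3H]8-OH-DPAT and test compound at a range of concentrations in 50 mM Tris-HCl pH 7.4 with 5 mM MgSO4.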

Mus musculus [10] = assay: Antiobesity activity in B6.V/J ob/ob mouse assessed as change in kidney weight at 50 mg/kg, po bid measured after 14 days (reference value: 0.339 +/- 0.009 g); format: functional
Mus musculus [11] = assay: Antiobesity activity in B6.V/J ob/ob mouse assessed as change in brain weight at 50 mg/kg, po bid measured after 14 days (reference value: 0.340 +/- 0.017 g); format: functional
[12] = Mean residence time in Sprague-Dawley rat at 10 mg/kg, iv; format: ADME, organism-based; parameters: dose 10 mg/kg, route intravenous; settings: in vivo; outline: as §1
[13] = target: 5-hydroxytryptamine receptor 2B (Homo sapiens, UniProt P41595); assay: Displacement of […] from human recombinant 5HT-2B receptor
5-hydroxytryptamine receptor 2B, sequence (P41595 whole entry): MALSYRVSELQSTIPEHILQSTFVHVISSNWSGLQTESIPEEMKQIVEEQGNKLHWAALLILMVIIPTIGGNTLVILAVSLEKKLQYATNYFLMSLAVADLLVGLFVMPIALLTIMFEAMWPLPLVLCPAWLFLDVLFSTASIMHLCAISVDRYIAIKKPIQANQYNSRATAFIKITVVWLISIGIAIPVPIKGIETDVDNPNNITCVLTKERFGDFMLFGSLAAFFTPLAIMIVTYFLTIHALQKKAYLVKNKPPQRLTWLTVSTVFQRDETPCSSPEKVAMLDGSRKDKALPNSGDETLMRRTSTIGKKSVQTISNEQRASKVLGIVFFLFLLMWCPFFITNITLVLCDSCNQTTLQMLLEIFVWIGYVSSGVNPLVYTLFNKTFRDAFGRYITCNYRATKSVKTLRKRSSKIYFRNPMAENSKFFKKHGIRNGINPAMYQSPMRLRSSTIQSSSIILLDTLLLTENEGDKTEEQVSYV

[14] = target: T3, Alpha-2A adrenergic receptor (Homo sapiens, UniProt P08913); assay: Binding affinity to adrenergic alpha2A receptor (unknown origin)
T3 sequence (P08913 whole entry): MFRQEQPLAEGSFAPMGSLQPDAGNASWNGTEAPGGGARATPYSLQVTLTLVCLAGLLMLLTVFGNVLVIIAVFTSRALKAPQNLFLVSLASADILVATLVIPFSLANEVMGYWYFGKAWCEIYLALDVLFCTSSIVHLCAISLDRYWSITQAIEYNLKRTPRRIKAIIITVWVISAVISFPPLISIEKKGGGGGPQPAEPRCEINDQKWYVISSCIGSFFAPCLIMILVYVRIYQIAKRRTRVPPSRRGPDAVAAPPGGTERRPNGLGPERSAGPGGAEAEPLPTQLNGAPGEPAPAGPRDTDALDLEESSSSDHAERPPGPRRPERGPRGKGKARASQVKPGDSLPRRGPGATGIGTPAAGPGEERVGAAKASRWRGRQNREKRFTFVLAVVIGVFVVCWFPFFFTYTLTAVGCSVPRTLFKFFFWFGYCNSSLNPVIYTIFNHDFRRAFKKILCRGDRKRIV

[15] = Drug excretion in Sprague-Dawley rat at 10 mg/kg, po; format: ADME, organism-based; parameters: dose 10 mg/kg, route oral; settings: in vivo, read-out: Ae; outline: as §1
Mus musculus [16] = assay: Antiobesity activity in B6.V/J ob/ob mouse assessed as reduction of food intake at 25 mg/kg, po qd measured after 14 days; format: functional, organism-based; parameters: dose 25 mg/kg
Outline: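 Male ob/ob mice (B6.V-Lep^ob/J) received oral doses once daily for 14 days, with vehicle control. Food intake and body weight gain were followed.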

Mus musculus [17] = assay: Antiobesity activity in B6.V/J ob/ob mouse assessed as change in kidney weight at 5 mg/kg, po bid measured after 14 days (reference value: 0.339 +/- 0.009 g); format: functional
Mus musculus [18] = assay: Antiobesity activity in C57BL/6 mouse assessed as inhibition of body weight gain at 50 mg/kg, ip measured after 2 to 12 hrs relative to vehicle-treated control; format: functional; settings: C57BL/6, ip, route intraperitoneal
Mus musculus [19] = assay: Toxicity in B6.V/J ob/ob mouse assessed as mortality at 50 mg/kg, po bid measured after 14 days; format: organism-based; parameters: dose 50 mg/kg, route oral; settings: in vivo, 336 h
[20] = Cmax in Sprague-Dawley rat at 10 mg/kg, po; format: ADME, organism-based; parameters: dose 10 mg/kg, route oral; settings: in vivo; outline: as §1

Compound: Cl.Clc1cccc(Nc2nc(Cc3ccccc3)nc3c2CCNCC3)c1
- AUC(0-inf) [1]: 1910 ng·h/mL
- IC50 [2]: 0.0023 µM
- concentration at 2 h [3]: 50 ng/mL
- clearance [4]: 97.2 mL/min/kg
- Tmax [5]: 3.5 h
- Activity (Mus musculus [6]): 3.394 g
- Activity (Mus musculus [7]): 0.075 g
- Activity (Mus musculus [8]): 0.034 g
- IC50 [9]: 1.06 µM
- Activity (Mus musculus [10]): 0.35 g
- Activity (Mus musculus [11]): 0.36 g
- MRT [12]: 1.88 h
- IC50 [13]: 0.032 µM
- IC50 [14]: > 10 µM
- dose excreted [15]: 0.03%
- Activity (Mus musculus [16]): inactive
- Activity (Mus musculus [17]): 0.329 g
- inhibition in vivo at 50 mg/kg (Mus musculus [18]): 84.8%
- Activity (Mus musculus [19]): Toxic
- Cmax [20]: 70 ng/mL
